Experiment [1] deals with Trichoderma viride. Description: Antifungal activity against Trichoderma viride after 5 days by agar diffusion method. It is filed as functional. Particulars: 120 h.
Experiment [2] relates to Pseudomonas aeruginosa. Kind of experiment: Antibacterial activity against Pseudomonas aeruginosa after 24 to 28 hrs by agar diffusion method. Format: functional. On the technique in general: In agar diffusion tests the substance spreads into inoculated agar from a disc or well.
In experiment [3] the test system is Bacillus subtilis. Kind of experiment: Antibacterial activity against Bacillus subtilis after 24 to 28 hrs by agar diffusion method. It is filed as functional.
The subject of experiment [4] is MDA-MB-231. Description: Cytotoxicity against human estrogen receptor-negative MDA-MB-231 cells after 48 hrs by MTT assay. It is filed as functional, cell-based. Particulars: MDA-MB-231, 48 h. The method, boiled down: (§1)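 Cells kept in a humidified 5% CO2 incubator. Compounds diluted in culture medium and added to wells alongside a vehicle control. After MTT, supernatant removed, formazan dissolved in DMSO, and absorbance read at 540 nm. Percentage growth inhibition calculated. At least three independent assays.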
Background: Tetrazolium dyes change colour on reduction, which living cells bring about.

The test system of experiment [5] is Lactococcus lactis. Kind of experiment: Antibacterial activity against Streptococcus lactis after 24 to 28 hrs by agar diffusion method. Format: functional.
Experiment [6] concerns Aspergillus flavus. Kind of experiment: Antifungal activity against Aspergillus flavus after 5 days by agar diffusion method. It is filed as functional. Particulars: 120 h.
In experiment [7] the test system is Escherichia coli. Description: Antibacterial activity against Escherichia coli after 24 to 28 hrs by agar diffusion method. Format: functional.
The test system of experiment [8] is HEK293. Description: Cytotoxicity against human HEK293 cells after 48 hrs by MTT assay. It is filed as cell-based. Particulars: HEK293, 48 h. In short, it runs like this: as §1
For experiment [9], the system named is MCF7. Kind of experiment: Cytotoxicity against human estrogen receptor-positive MCF7 cells after 48 hrs by MTT assay. Particulars: MCF7, 48 h. It is filed as functional, cell-based. In short, it runs like this: as §1

We go through 10 compounds from ChEMBL document CHEMBL1949646, “Design, synthesis, in vitro antimicrobial and anticancer activity of novel methylenebis-isoxazolo[4,5-b]azepines derivatives” (Eur J Med Chem, 2012).

The structures appear in SMILES notation. Values after ≈ are worked out from the molar mass of the structure shown.

In general, MIC refers to the least concentration at which growth counts as inhibited. Low readings indicate a more susceptible organism, high ones a less susceptible organism. As usually defined, the IC50 is the point on the concentration scale where inhibition reaches its midpoint. Low values mean greater potency in that assay, high ones weaker potency in that assay.

As to `Cc1noc2c1N=C(c1ccccc1)CC(c1cc(Cc3ccc(O)c(C4CC(c5ccccc5)=Nc5c(C)noc5C4)c3)ccc1O)C2` (stereo not given), the minimal inhibitory concentration (MIC) in experiment [1] was determined as 40 µg/mL (≈ 61.7 µM); in [2] it was 35 µg/mL (≈ 53.9 µM); in experiment [3], 35 µg/mL (≈ 53.9 µM); in experiment [5], 40 µg/mL (≈ 61.7 µM); in [6] it was 40 µg/mL (≈ 61.7 µM); in experiment [7], 40 µg/mL (≈ 61.7 µM). The IC50 was 82.6 µM in [4], 85.4 µM in experiment [8] and 80.6 µM in [9].
As for `Cc1noc2c1N=C(c1ccc(Br)cc1)CC(c1cc(Cc3ccc(O)c(C4CC(c5ccc(Br)cc5)=Nc5c(C)noc5C4)c3)ccc1O)C2` (stereo not given), the MIC in [1] was 32 µg/mL (≈ 39.7 µM); in experiment [2], 30 µg/mL (≈ 37.2 µM); in experiment [3] it was 30 µg/mL (≈ 37.2 µM); in experiment [5] it was 25 µg/mL (≈ 31 µM); in [6] it was 30 µg/mL (≈ 37.2 µM); in [7], 27 µg/mL (≈ 33.5 µM). Further, the IC50 in experiment [4] stood at 51.2 µM; in experiment [8], 54.5 µM; in [9], 34.2 µM.
With `Cc1noc2c1N=C(c1ccc([N+](=O)[O-])cc1)CC(c1cc(Cc3ccc(O)c(C4CC(c5ccc([N+](=O)[O-])cc5)=Nc5c(C)noc5C4)c3)ccc1O)C2` (stereo not given), the MIC in experiment [1] is 30 µg/mL (≈ 40.6 µM); in [2], 28 µg/mL (≈ 37.9 µM); in experiment [3] it was 30 µg/mL (≈ 40.6 µM); in [5], 26 µg/mL (≈ 35.2 µM); in experiment [6], 30 µg/mL (≈ 40.6 µM); in experiment [7] it was 28 µg/mL (≈ 37.9 µM). For the same compound, the IC50 was found to be 53.4 µM in [4], 55.6 µM in experiment [8] and 36.3 µM in experiment [9].
For `Cc1noc2c1N=C(c1ccc(Cl)cc1)CC(c1cc(Cc3ccc(O)c(C4CC(c5ccc(Cl)cc5)=Nc5c(C)noc5C4)c3)ccc1O)C2` (stereo not given), the MIC in experiment [1] was 30 µg/mL (≈ 41.8 µM); in experiment [2], 30 µg/mL (≈ 41.8 µM); in [3], 28 µg/mL (≈ 39 µM); in experiment [5], 25 µg/mL (≈ 34.8 µM); in [6] it was 32 µg/mL (≈ 44.6 µM); in [7], 28 µg/mL (≈ 39 µM). Also, the IC50 in [4] amounted to 52.5 µM; in experiment [8], 53.3 µM; in experiment [9] it was 30.4 µM.
As to `COc1ccc(C2=Nc3c(C)noc3CC(c3cc(Cc4ccc(O)c(C5CC(c6ccc(OC)cc6)=Nc6c(C)noc6C5)c4)ccc3O)C2)cc1` (stereo not given), the MIC in experiment [1] is 40 µg/mL (≈ 56.4 µM); in experiment [2], 32 µg/mL (≈ 45.1 µM); in experiment [3] it was 35 µg/mL (≈ 49.4 µM); in experiment [5], 30 µg/mL (≈ 42.3 µM); in experiment [6], 35 µg/mL (≈ 49.4 µM); in experiment [7] it was 35 µg/mL (≈ 49.4 µM). For the same compound, the figures for the IC50 in [4], in experiment [8] and in experiment [9] were 58.1 µM, 57.4 µM and 40.4 µM, respectively.
Regarding `Cc1ccc(C2=Nc3c(C)noc3CC(c3cc(Cc4ccc(O)c(C5CC(c6ccc(C)cc6)=Nc6c(C)noc6C5)c4)ccc3O)C2)cc1` (stereo not given), the MIC amounted to 38 µg/mL (≈ 56.1 µM) in experiment [1]; 40 µg/mL (≈ 59.1 µM) in experiment [2]; 35 µg/mL (≈ 51.7 µM) in experiment [3]; 32 µg/mL (≈ 47.3 µM) in experiment [5]; 35 µg/mL (≈ 51.7 µM) in experiment [6]; 35 µg/mL (≈ 51.7 µM) in experiment [7]. Further, the figures for the IC50 in experiment [4], in [8] and in [9] were 61.1 µM, 63.4 µM and 42.3 µM, respectively.
On to `Cc1noc2c1N=C(c1ccccc1O)CC(c1cc(Cc3ccc(O)c(C4CC(c5ccccc5O)=Nc5c(C)noc5C4)c3)ccc1O)C2` (stereo not given), for which the minimal inhibitory concentration (MIC) in experiment [1] was found to be 40 µg/mL (≈ 58.8 µM); in experiment [2], 38 µg/mL (≈ 55.8 µM); in experiment [3] it was 38 µg/mL (≈ 55.8 µM); in experiment [5], 35 µg/mL (≈ 51.4 µM); in experiment [6], 38 µg/mL (≈ 55.8 µM); in experiment [7] it was 36 µg/mL (≈ 52.9 µM). In addition, the figures for the IC50 in experiment [4], in experiment [8] and in experiment [9] were 63.4 µM, 65.5 µM and 44.3 µM, respectively.
In the case of `Cc1noc2c1N=C(c1ccco1)CC(c1cc(Cc3ccc(O)c(C4CC(c5ccco5)=Nc5c(C)noc5C4)c3)ccc1O)C2` (stereo not given), the MIC worked out at 16 µg/mL (≈ 25.4 µM) in experiment [1]; 14 µg/mL (≈ 22.3 µM) in [2]; 20 µg/mL (≈ 31.8 µM) in experiment [3]; 22 µg/mL (≈ 35 µM) in [5]; 20 µg/mL (≈ 31.8 µM) in experiment [6]; 16 µg/mL (≈ 25.4 µM) in experiment [7]. The IC50 in [4] was determined as 10.3 µM; in [8], 30.2 µM; in experiment [9], 12.5 µM.
As to `Cc1noc2c1N=C(c1cccs1)CC(c1cc(Cc3ccc(O)c(C4CC(c5cccs5)=Nc5c(C)noc5C4)c3)ccc1O)C2` (stereo not given), the MIC in experiment [1] was 14 µg/mL (≈ 21.2 µM); in experiment [2], 12 µg/mL (≈ 18.2 µM); in experiment [3], 19 µg/mL (≈ 28.8 µM); in experiment [5] it was 20 µg/mL (≈ 30.3 µM); in experiment [6] it was 15 µg/mL (≈ 22.7 µM); in experiment [7], 14 µg/mL (≈ 21.2 µM). In addition, the IC50 was 18.2 µM in experiment [4], 10.3 µM in experiment [8] and 10.2 µM in experiment [9].
For the compound `CCn1cc(C(=O)O)c(=O)c2ccc(C)nc21` [NALIDIXIC ACID], the minimum inhibitory concentration (MIC) in experiment [2] is 30 µg/mL (≈ 129 µM); in [3], 30 µg/mL (≈ 129 µM); in experiment [5] it was 25 µg/mL (≈ 108 µM); in experiment [7], 28 µg/mL (≈ 121 µM).
